Results from ChEMBL document CHEMBL3045963, “Synthesis of nalidixic acid based hydrazones as novel pesticides” (2010).
Values after ≈ are worked out from the molar mass of the structure shown.

Columns and labels:
Format in all cases: functional
[1] = system: Spodoptera litura; test: Insecticidal activity against third-instar larval stage of Spodoptera litura assessed as mortality at 0.1% applied topically on the ventral side of the larvae measured after 24 hr by contact method
Method in brief: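 Field-collected larvae are reared in the lab at 27 ± 1 °C and 70% RH. Two microliters of a 0.1% dichloromethane solution is applied to the ventral side. Ten treated larvae are kept per glass bottle and fed fresh castor leaves. Mortality is recorded at 24 h. Triplicate, solvent control.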

[2] = system: Callosobruchus maculatus; test: Insecticidal activity against adult Callosobruchus maculatus assessed as mortality at 0.1% at 27 +/-1 degC after 24 hr by contact based film residue method
Method in brief: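 Lab-reared adults, 2-5 days old, exposed to a dry film: 1 mL of 0.1% compound solution in dichloromethane is swirled in a 90 mm Petri plate and dried 3-5 min. Ten adults per plate are held at 27 ± 1 °C and 70% RH. Mortality is scored at 24 h, with no response to touch counted as dead. Triplicates, solvent control, malathion reference.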

[3] = system: Athelia rolfsii; test: Fungicidal activity against Athelia rolfsii by poisoned food technique; details: Agroathelia rolfsii; read-out: ED50 (the source's name)
[4] = system: Macrophomina phaseolina; test: Fungicidal activity against Rhizoctonia bataticola by poisoned food technique; details: read-out: ED50 (the source's name)
[5] = system: Fusarium oxysporum; test: Fungicidal activity against Fusarium oxysporum by poisoned food technique; details: read-out: ED50 (the source's name)
[6] = system: Spodoptera litura; test: Insecticidal activity against third-instar larval stage of prestarved Spodoptera litura in castor leaf assessed as mortality at 0.1% treated for 2 secs before larval infestation measured after 24 hr by feeding method
Method in brief: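 Castor leaf is dipped 2 s in 0.1% compound solution, air-dried, and placed on moist filter paper in 9 cm Petri plates. Larvae starved 4 h beforehand are released singly, one per plate. Thirty replicates per treatment, solvent control. Mortality is scored after 24 h.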

[7] = system: Rhizoctonia solani; test: Fungicidal activity against Rhizoctonia solani by poisoned food technique; details: read-out: ED50 (the source's name)
[8] = system: Alternaria porri; test: Fungicidal activity against Alternaria porri by poisoned food technique; details: read-out: ED50 (the source's name)

Compound	mortality [1] [%]	mortality [2] [%]	EC50 [3] [µg/mL]	EC50 [4] [µg/mL]	EC50 [5] [µg/mL]	mortality [6] [%]	EC50 [7] [µg/mL]	EC50 [8] [µg/mL]
CCn1cc(C(=O)N/N=C/c2cccc3ccccc23)c(=O)c2ccc(C)nc21	10	0	259 (≈ 674 µM)	316 (≈ 821 µM)	134 (≈ 350 µM)	90	226 (≈ 589 µM)	115 (≈ 300 µM)
C/C=C/C=N/NC(=O)c1cn(CC)c2nc(C)ccc2c1=O		0	204 (≈ 683 µM)	324 (≈ 1090 µM)	95.4 (≈ 320 µM)	60	248 (≈ 830 µM)	89.8 (≈ 301 µM)
CCn1cc(C(=O)N/N=C/c2ccccc2C)c(=O)c2ccc(C)nc21		10	346 (≈ 993 µM)	533 (≈ 1530 µM)	129 (≈ 369 µM)	0	408 (≈ 1170 µM)	109 (≈ 313 µM)
CCn1cc(C(=O)N/N=C/c2cccc(C)c2)c(=O)c2ccc(C)nc21		60	298 (≈ 854 µM)	322 (≈ 924 µM)	103 (≈ 296 µM)	80	301 (≈ 865 µM)	66.9 (≈ 192 µM)
CCn1cc(C(=O)N/N=C/c2ccc(C)cc2)c(=O)c2ccc(C)nc21	10	20	374 (≈ 1070 µM)	378 (≈ 1080 µM)	195 (≈ 560 µM)	70	372 (≈ 1070 µM)	87.3 (≈ 251 µM)
CCn1cc(C(=O)N/N=C/c2ccc(C(C)C)cc2)c(=O)c2ccc(C)nc21		20	464 (≈ 1230 µM)	453 (≈ 1200 µM)	277 (≈ 736 µM)	10	252 (≈ 671 µM)	124 (≈ 331 µM)
CCn1cc(C(=O)N/N=C/c2ccc(Cl)cc2Cl)c(=O)c2ccc(C)nc21		40	541 (≈ 1340 µM)	495 (≈ 1230 µM)	121 (≈ 300 µM)	100	354 (≈ 877 µM)	119 (≈ 296 µM)
CCn1cc(C(=O)N/N=C/c2c(Cl)cccc2Cl)c(=O)c2ccc(C)nc21	10	30	282 (≈ 701 µM)	255 (≈ 633 µM)	114 (≈ 283 µM)	100	298 (≈ 738 µM)	87.2 (≈ 216 µM)
CCn1cc(C(=O)N/N=C/c2ccc(O)cc2O)c(=O)c2ccc(C)nc21		25	397 (≈ 1080 µM)	650 (≈ 1770 µM)	196 (≈ 536 µM)	40	342 (≈ 932 µM)	144 (≈ 392 µM)
CCn1cc(C(=O)N/N=C/c2ccc(OC)cc2OC)c(=O)c2ccc(C)nc21	10	12	375 (≈ 950 µM)	382 (≈ 969 µM)	176 (≈ 447 µM)	100	188 (≈ 477 µM)	131 (≈ 332 µM)
CCn1cc(C(=O)N/N=C/c2ccc(OC)c(OC)c2)c(=O)c2ccc(C)nc21		10	359 (≈ 909 µM)	285 (≈ 722 µM)	137 (≈ 346 µM)	40	172 (≈ 435 µM)	102 (≈ 259 µM)
CCn1cc(C(=O)N/N=C/c2ccc(O)c(OC)c2)c(=O)c2ccc(C)nc21	20	20	460 (≈ 1210 µM)	528 (≈ 1390 µM)	377 (≈ 991 µM)	100	317 (≈ 833 µM)	128 (≈ 337 µM)
CCOc1cc(/C=N/NC(=O)c2cn(CC)c3nc(C)ccc3c2=O)ccc1O	10	22	384 (≈ 974 µM)	400 (≈ 1010 µM)	185 (≈ 469 µM)	90	356 (≈ 903 µM)	92.1 (≈ 234 µM)
CCn1cc(C(=O)N/N=C/c2cc(OC)c(OC)c(OC)c2)c(=O)c2ccc(C)nc21	10	10	186 (≈ 438 µM)	201 (≈ 474 µM)	102 (≈ 241 µM)	90	174 (≈ 409 µM)	79.4 (≈ 187 µM)
CCn1cc(C(=O)N/N=C/c2ccccn2)c(=O)c2ccc(C)nc21		10	198 (≈ 590 µM)	372 (≈ 1110 µM)	79.1 (≈ 236 µM)	100	170 (≈ 508 µM)	77.3 (≈ 230 µM)
CCn1cc(C(=O)N/N=C/c2ccc(F)cc2)c(=O)c2ccc(C)nc21		10	220 (≈ 624 µM)	244 (≈ 692 µM)	79.9 (≈ 227 µM)	50	234 (≈ 665 µM)	64.8 (≈ 184 µM)
CCn1cc(C(=O)N/N=C/c2cccc(Cl)c2)c(=O)c2ccc(C)nc21		10	439 (≈ 1190 µM)	504 (≈ 1370 µM)	132 (≈ 358 µM)	90	394 (≈ 1070 µM)	98.8 (≈ 268 µM)
CCn1cc(C(=O)N/N=C/c2ccc(Cl)cc2)c(=O)c2ccc(C)nc21		10	438 (≈ 1190 µM)	371 (≈ 1000 µM)	119 (≈ 322 µM)	40	308 (≈ 834 µM)	87.2 (≈ 236 µM)
CCn1cc(C(=O)N/N=C/c2cccc(Br)c2)c(=O)c2ccc(C)nc21	10	20	380 (≈ 920 µM)	628 (≈ 1520 µM)	209 (≈ 506 µM)	20	439 (≈ 1060 µM)	125 (≈ 303 µM)
CCn1cc(C(=O)N/N=C/c2cccc([N+](=O)[O-])c2)c(=O)c2ccc(C)nc21		10	287 (≈ 756 µM)	272 (≈ 716 µM)	212 (≈ 559 µM)	80	245 (≈ 645 µM)	89 (≈ 235 µM)
CCn1cc(C(=O)N/N=C/c2ccc([N+](=O)[O-])cc2)c(=O)c2ccc(C)nc21	10	10	464 (≈ 1220 µM)	575 (≈ 1520 µM)	125 (≈ 330 µM)	90	226 (≈ 595 µM)	70.1 (≈ 185 µM)
CCn1cc(C(=O)N/N=C/c2ccc(O)cc2)c(=O)c2ccc(C)nc21	10	40	364 (≈ 1040 µM)	308 (≈ 878 µM)	181 (≈ 517 µM)	70	330 (≈ 943 µM)	146 (≈ 416 µM)
CCn1cc(C(=O)N/N=C/c2cccc(OC)c2)c(=O)c2ccc(C)nc21		10	242 (≈ 665 µM)	210 (≈ 575 µM)	63.1 (≈ 173 µM)	10	157 (≈ 432 µM)	57.6 (≈ 158 µM)
CC1(C)C(C=C(Cl)Cl)C1C(=O)OC(C#N)c1cccc(Oc2ccccc2)c1 (stereo not drawn) [ALPHA-CYPERMETHRIN]						100		
CCCCC(O)(Cn1cncn1)c1ccc(Cl)cc1Cl (configuration not stated) [HEXACONAZOLE]			13 (≈ 41.4 µM)	4.4 (≈ 14 µM)	20.6 (≈ 65.6 µM)		18.3 (≈ 58.2 µM)	25.5 (≈ 81.2 µM)
